Values after ≈ are worked out from the molar mass of the structure shown.
Legend:
[1] = Cytotoxicity against human KBVIN cells assessed as growth inhibition after 72 hrs by SRB assay; type: functional; settings: for EC50: Homo sapiens, KBVIN, 72 h, read-out: ED50 (the source's name)
Method in brief: (§1)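 Sulforhodamine B assay run by NCI-validated procedure. Cells grown at 37 °C under humidified 5% CO2 in RPMI-1640 with 25 mM HEPES, […] (w/v) sodium bicarbonate, 10% (v/v) FBS and 100 μg/mL kanamycin. Compounds came from DMSO stocks, with final DMSO ≤ 1% (v/v). Continuous exposure for 72 h. ED50 (μg/mL, 50% cell-number reduction) interpolated from dose-response data. Triplicate tests. Doxorubicin served as positive control.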

[2] = Cytotoxicity against human […] cells assessed as growth inhibition after 72 hrs by SRB assay; type: functional; settings: for EC50: Homo sapiens, HCT9, 72 h, read-out: ED50 (the source's name); method in brief: as §1
[3] = Cytotoxicity against human U87MG cells assessed as growth inhibition after 72 hrs by SRB assay; type: functional, U-87MG ATCC; settings: for EC50: Homo sapiens, U-87 MG, 72 h, read-out: ED50 (the source's name); method in brief: as §1
[4] = system: PC-3; experiment: Cytotoxicity against human PC3 cells assessed as growth inhibition after 72 hrs by SRB assay; type: functional; settings: for EC50: Homo sapiens, PC-3, 72 h, read-out: ED50 (the source's name); method in brief: as §1
[5] = system: KB; experiment: Cytotoxicity against human KB cells assessed as growth inhibition after 72 hrs by SRB assay; type: functional; settings: for EC50: Homo sapiens, KB, 72 h, read-out: ED50 (the source's name); method in brief: as §1
[6] = system: A549; experiment: Cytotoxicity against human A549 cells assessed as growth inhibition after 72 hrs by SRB assay; type: functional; settings: for EC50: Homo sapiens, A549, 72 h, read-out: ED50 (the source's name); method in brief: as §1
[7] = system: CAKI-1; experiment: Cytotoxicity against human CAKI-1 cells assessed as growth inhibition after 72 hrs by SRB assay; type: functional; settings: for EC50: Homo sapiens, CAKI-1, 72 h, read-out: ED50 (the source's name); method in brief: as §1
[8] = system: 1A9; experiment: Cytotoxicity against human 1A9 cells assessed as growth inhibition after 72 hrs by SRB assay; type: functional; settings: for EC50: Homo sapiens, 1A9, 72 h, read-out: ED50 (the source's name); method in brief: as §1
[9] = system: SK-MEL-2; experiment: Cytotoxicity against human SK-MEL-2 cells assessed as growth inhibition after 72 hrs by SRB assay; type: functional; settings: for EC50: Homo sapiens, SK-MEL-2, 72 h, read-out: ED50 (the source's name); method in brief: as §1
[10] = system: MCF7; experiment: Cytotoxicity against human MCF7 cells assessed as growth inhibition after 72 hrs by SRB assay; type: functional; settings: for EC50: Homo sapiens, MCF7, 72 h, read-out: ED50 (the source's name); method in brief: as §1

SMILES | EC50 [1] | EC50 [2] | EC50 [3] | EC50 [4] | EC50 [5] | EC50 [6] | EC50 [7] | EC50 [8] | EC50 [9] | EC50 [10] | ED50 [1] | ED50 [2] | ED50 [3] | ED50 [4] | ED50 [5] | ED50 [6] | ED50 [7] | ED50 [8] | ED50 [9] | ED50 [10]
C[C@H]1O[C@H](O[C@H]2CC[C@]3(C=O)[C@H]4C[C@@H](O)[C@]5(C)[C@@H](C6=CC(=O)OC6)CC[C@]5(O)[C@@H]4CC[C@]3(O)C2)[C@H](O)[C@H](O)[C@H]1O | 0.15 µg/mL (≈ 0.265 µM) | 0.15 µg/mL (≈ 0.265 µM) | 0.017 µg/mL (≈ 0.03 µM) | 0.0044 µg/mL (≈ 0.00777 µM) | 0.14 µg/mL (≈ 0.247 µM) | 0.059 µg/mL (≈ 0.104 µM) | 0.072 µg/mL (≈ 0.127 µM) | 0.058 µg/mL (≈ 0.102 µM) | 0.13 µg/mL (≈ 0.229 µM) | 0.1 µg/mL (≈ 0.176 µM) |  |  |  |  |  |  |  |  |  | 
C[C@@H]1O[C@H](O[C@H]2CC[C@]3(C=O)[C@H]4C[C@@H](O)[C@]5(C)[C@@H](C6=CC(=O)OC6)CC[C@]5(O)[C@@H]4CC[C@]3(O)C2)[C@H](O)[C@H](O)[C@H]1O | 0.061 µg/mL (≈ 0.108 µM) | 0.066 µg/mL (≈ 0.116 µM) | 0.071 µg/mL (≈ 0.125 µM) | 0.05 µg/mL (≈ 0.0882 µM) | 0.067 µg/mL (≈ 0.118 µM) | 0.013 µg/mL (≈ 0.0229 µM) | 0.015 µg/mL (≈ 0.0265 µM) | 0.014 µg/mL (≈ 0.0247 µM) | 0.065 µg/mL (≈ 0.115 µM) | 0.018 µg/mL (≈ 0.0318 µM) |  |  |  |  |  |  |  |  |  | 
CC1(C)Oc2ccc3ccc(=O)oc3c2[C@@H](O[C@@H]2O[C@H](CO)[C@@H](O)[C@H](O)[C@H]2O)[C@@H]1O | 4.1 µg/mL (≈ 9.66 µM) |  | 7.4 µg/mL (≈ 17.4 µM) |  | 5.8 µg/mL (≈ 13.7 µM) | 1.2 µg/mL (≈ 2.83 µM) |  |  |  | 3.1 µg/mL (≈ 7.3 µM) |  |  |  |  |  |  |  |  |  | 
C[C@H]1O[C@@H](O[C@H]2CC[C@]3(C=O)[C@H]4CC[C@]5(C)[C@@H](C6=CC(=O)OC6)CC[C@]5(O)[C@@H]4CC[C@]3(O)C2)[C@H](O)[C@H](O)[C@H]1O[C@@H]1O[C@H](CO)[C@@H](O)[C@H](O)[C@H]1O | 1.7 µg/mL (≈ 2.39 µM) | 0.94 µg/mL (≈ 1.32 µM) | 1.9 µg/mL (≈ 2.67 µM) | 0.6 µg/mL (≈ 0.842 µM) | 1.5 µg/mL (≈ 2.1 µM) | 0.12 µg/mL (≈ 0.168 µM) | 0.51 µg/mL (≈ 0.716 µM) | 0.53 µg/mL (≈ 0.744 µM) | 0.16 µg/mL (≈ 0.224 µM) | 0.58 µg/mL (≈ 0.814 µM) |  |  |  |  |  |  |  |  |  | 
C[C@]12CC[C@H]3[C@@H](CC[C@@H]4C[C@@H](O)CC[C@@]43CO)[C@@]1(O)CC[C@@H]2C1=CC(=O)OC1 | 0.5 µg/mL (≈ 1.28 µM) | 0.46 µg/mL (≈ 1.18 µM) | 0.5 µg/mL (≈ 1.28 µM) | 0.15 µg/mL (≈ 0.384 µM) | 0.45 µg/mL (≈ 1.15 µM) | 0.05 µg/mL (≈ 0.128 µM) | 0.11 µg/mL (≈ 0.282 µM) | 12 µg/mL (≈ 30.7 µM) | 0.7 µg/mL (≈ 1.79 µM) | 0.21 µg/mL (≈ 0.538 µM) |  |  |  |  |  |  |  |  |  | 
CO[C@H]1[C@@H](O[C@H]2CC[C@]3(C=O)[C@H]4CC[C@]5(C)[C@@H](C6=CC(=O)OC6)CC[C@]5(O)[C@@H]4CC[C@]3(O)C2)O[C@H](C)[C@@H](O)[C@H]1O (stereo in doubt; 21) [STROPHATHOJAVOSIDE] |  |  |  |  |  |  |  |  |  |  | 0.051 µg/mL (≈ 0.0903 µM) | 0.067 µg/mL (≈ 0.119 µM) | 0.078 µg/mL (≈ 0.138 µM) | 0.052 µg/mL (≈ 0.0921 µM) | 0.066 µg/mL (≈ 0.117 µM) | 0.016 µg/mL (≈ 0.0283 µM) | 0.014 µg/mL (≈ 0.0248 µM) | 0.013 µg/mL (≈ 0.023 µM) | 0.064 µg/mL (≈ 0.113 µM) | 0.042 µg/mL (≈ 0.0744 µM)
CO[C@H]1[C@@H](O[C@H]2CC[C@]3(C=O)[C@H]4CC[C@]5(C)[C@@H](C6=CC(=O)OC6)CC[C@]5(O)[C@@H]4CC[C@]3(O)C2)O[C@H](C)[C@@H](O)[C@H]1O (stereo in doubt; 23) [STROPHATHOJAVOSIDE] | 0.05 µg/mL (≈ 0.0885 µM) | 0.085 µg/mL (≈ 0.151 µM) | 0.043 µg/mL (≈ 0.0762 µM) | 0.063 µg/mL (≈ 0.112 µM) | 0.081 µg/mL (≈ 0.143 µM) | 0.015 µg/mL (≈ 0.0266 µM) | 0.014 µg/mL (≈ 0.0248 µM) | 0.013 µg/mL (≈ 0.023 µM) | 0.063 µg/mL (≈ 0.112 µM) | 0.024 µg/mL (≈ 0.0425 µM) |  |  |  |  |  |  |  |  |  | 
C[C@H]1O[C@H](O[C@H]2CC[C@]3(C=O)[C@H]4C[C@@H](O)[C@]5(C)[C@@H](C6=CC(=O)OC6)CC[C@]5(O)[C@@H]4CC[C@]3(O)C2)[C@H](O)[C@H](O)[C@@H]1O [ANTIALLOSIDE] | 0.075 µg/mL (≈ 0.132 µM) | 0.11 µg/mL (≈ 0.194 µM) | 0.15 µg/mL (≈ 0.265 µM) | 0.085 µg/mL (≈ 0.15 µM) | 0.065 µg/mL (≈ 0.115 µM) | 0.046 µg/mL (≈ 0.0812 µM) | 0.068 µg/mL (≈ 0.12 µM) | 0.062 µg/mL (≈ 0.109 µM) | 0.12 µg/mL (≈ 0.212 µM) | 0.12 µg/mL (≈ 0.212 µM) |  |  |  |  |  |  |  |  |  | 
C[C@]12[C@H](O)C[C@H]3[C@@H](CC[C@]4(O)CCCC[C@]34C=O)[C@@]1(O)CC[C@@H]2C1=CC(=O)OC1 [ANTIARIGENIN] | 5.1 µg/mL (≈ 12.6 µM) | 4.5 µg/mL (≈ 11.1 µM) | 4.6 µg/mL (≈ 11.4 µM) | 1.2 µg/mL (≈ 2.97 µM) | 5.3 µg/mL (≈ 13.1 µM) | 0.59 µg/mL (≈ 1.46 µM) | 1.3 µg/mL (≈ 3.21 µM) | 0.12 µg/mL (≈ 0.297 µM) | 0.41 µg/mL (≈ 1.01 µM) | 1.3 µg/mL (≈ 3.21 µM) |  |  |  |  |  |  |  |  |  | 

Reference: ChEMBL document CHEMBL3120107, “Cytotoxic cardiac glycosides and coumarins from Antiaris toxicaria” (2014)
